Screening results deposited in PubChem by The Scripps Research Institute Molecular Screening Center.
HTRA1 inh: HTRA1 (human) protease inhibition | Q92743 | recombinant HTRA1, FP-rhodamine activity-based probe, fluorescence polarization | inhibition, % at 5.96 µM | 340,000 compounds, 0.5% hits; in the data active = inhibition above about 36%
mABHD4 FP: inhibitors of mouse ABHD4; purified mABHD4, FP-Rh probe fluorescence polarization; inhibition, % at 8.92 µM; 370,000 compounds, 0.54% hits; AID 720543;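 active = inhibition exceeding the mean over every tested compound plus 3 SD, cut at about 30% in these data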
Target sequence (Q8VD66 whole entry, looked up): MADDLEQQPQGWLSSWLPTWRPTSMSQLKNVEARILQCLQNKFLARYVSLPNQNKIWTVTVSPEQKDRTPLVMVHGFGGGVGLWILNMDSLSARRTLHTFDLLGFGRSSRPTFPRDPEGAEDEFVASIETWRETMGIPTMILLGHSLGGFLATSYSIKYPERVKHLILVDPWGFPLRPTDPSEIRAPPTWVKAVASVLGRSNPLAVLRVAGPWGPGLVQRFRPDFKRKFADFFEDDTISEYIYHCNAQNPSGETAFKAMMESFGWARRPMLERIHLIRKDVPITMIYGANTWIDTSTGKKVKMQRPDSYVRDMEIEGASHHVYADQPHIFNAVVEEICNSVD
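system = mouse ABHD4 enzyme, wild type | medium = HEPES pH 7.0, NaCl, Pluronic buffer | also added = FP-Rh probe | incubation = Enzyme–compound pre-incubation 45 min, then probe 60 min, both 25 °C | technique = fluorescence polarization, excitation 525 nm, emission 598 nm, BODIPY TMR filters | controls = S159A mutant high control, sample median low control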
TCR-CD3 inh: blocks the human TCR-CD3 interaction | 360,000 compounds, 0.37% hits | inhibition, % at 9.4 µM | AID 651800 | TAMRA-labeled TCR probe fluorescence, biochemical; in the data active = inhibition above about 19%;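 also: recombinant mutant TCR 2C K166C tagged with TAMRA read by polarization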
SIAE primary: inhibitors of human sialic acid acetylesterase SIAE | Q9HAT2 | SIAE FP-Rh probe binding, fluorescence polarization | inhibition, % at 9.66 µM | 370,000 compounds, 0.69% hits;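 active = inhibition above a cutoff: mean of compounds within the control limits plus 3 SD of those, cut at about 17% in these data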
DDE Tn7 FP inh: inhibitors of Tn7 peptide binding to human fibrin DD(E) | P02675 | FP displacement of FITC-Tn7 peptide from fibrin DD(E); 0% = median of compound wells per plate | inhibition, % at 8.3 µM | 370,000 compounds, 0.13% hits | AID 720508;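 active = inhibition above the mean of compounds falling within the control limits plus 3 SD of them, cut at about 14% in these data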
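System: human fibrin DD(E); quantity: Fibrin-DD(E) at 2 µM final; also added: fluorescent Tn7 probe at 0.1 µM; compound dosing: single nominal test concentration of 8.3 µM per compound; schedule: 10 min preincubation, 3 h with tracer, room temperature; detection: fluorescence polarization of the labelled Tn7 tracer; repeats: one replicate per compound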
Tn6 DDE FP: inhibitors of Tn6 peptide binding to human fibrin DD(E); P02675; Fibrin DD(E) TRITC-Tn6 fluorescence polarization displacement; inhibition, % at 8.3 µM; 370,000 compounds, 0.21% hits; AID 720509;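 active = inhibition above a per-campaign cutoff: mean of compounds within control limits plus 3 SD, cut at about 15% in these data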
Tn7 DDE conf: DD(E)-Tn7 binding inhibition, FP confirmation; shares compounds with DDE Tn7 FP inh; FP displacement of TRITC-Tn7 peptide from DD(E); 0% set at plate's compound-well median; inhibition, % at 8.3 µM; 460 compounds, 5% hits; AID 720628;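 active = inhibition above the campaign cutoff, the mean of compounds within control limits plus 3 SD, cut at about 14% in these data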;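 also: displacers lower polarization since freed probe rises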
Tn7 DDE ctr: counter-screen hit for Tn7 peptide-fibrin DD(E) binding disruption | inhibition, % at 8.3 µM | AID 720633 | shares compounds with DDE Tn7 FP inh | 460 compounds, 3% hits | TRITC-Tn7 probe displacement, fluorescence polarization;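 active = inhibition above the cutoff, the mean of compounds lying between the control bounds plus 3 SD of those compounds, cut at about 17% in these data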
A number is an active result; n = inactive; x = no result given. A selection: hits, their analogues and other compounds. The true share with any hit is near 1.8%.

SMILES	HTRA1 inh	mABHD4 FP	TCR-CD3 inh	SIAE primary	DDE Tn7 FP inh	Tn6 DDE FP	Tn7 DDE conf	Tn7 DDE ctr
Cc1cc2nc(CCN(C(=S)NCC3CCCO3)C3CCCC3)[nH]c2cc1C (configuration not stated)	n	n	n	n	n	n	x	x
CCCCn1c(N)c(N(CCOC)C(=O)C2CCN(S(=O)(=O)c3ccc(F)cc3)CC2)c(=O)[nH]c1=O	n	n	n	n	17	n	n	n
Cn1c(=O)c2[nH]c(-c3ccccc3)c(O)c2n(C)c1=O	n	n	n	n	17.1	n	n	n
COc1ccc(S[C@]2(C(=O)N3CCOCC3)CC(=O)N(C(=O)C3CC3)[C@@H]2c2ccc(OC)cc2)cc1	x	n	x	n	n	n	x	x
O=C(c1ccccc1)c1ccc(O)cc1O	n	n	n	n	34	n	n	n
COc1cccc(NC(=O)C(c2ccccc2)N2CCN(CC(=O)N3CCOCC3)CC2)c1 (configuration not stated)	n	n	n	n	15.0	n	n	n
O=C(c1ccc(Cn2c(=O)[nH]c3ccccc3c2=O)cc1)N1CCN(c2ccccn2)CC1	n	n	n	n	n	n	x	x
O=C(NCCCC1CCCC1)C1CCC(=O)N(Cc2cccc(F)c2)C1 (configuration not stated)	n	n	n	n	n	n	x	x
COc1ccc(-c2nc3cc(C)ccn3c2NCC2CCCO2)cc1OC (configuration not stated)	n	n	n	n	n	n	x	x
O=c1c(-c2ccco2)nc2ccccc2n1C(c1ccccc1)c1nc2ccccc2[nH]1 (configuration not stated)	x	n	n	n	n	n	x	x
N#C/C(C(=O)N1CCCCC1)=C1\Nc2ccccc2S1	n	n	n	n	n	n	x	x
COc1ccccc1C(=O)NNC(=O)c1ccc(C)cc1	n	n	n	n	n	n	x	x
COc1ccc([C@H]2N[C@]3(CCCN(Cc4ccc(C(F)(F)F)cc4)C3=O)[C@H]3C(=O)N(Cc4ccccc4)C(=O)[C@@H]23)cc1	n	n	n	n	17	n	n	n
COc1ccccc1NC(=O)c1cc(S(=O)(=O)N2CCCC2)cn1C	n	n	n	n	15	n	n	n
CN(C)C(CNC(=O)c1cc(S(=O)(=O)N(C)c2ccc(F)cc2)ccc1Cl)c1cccs1 (configuration not stated)	n	n	n	n	15	n	n	n
Cc1ccc(-n2c(SCC(=O)c3ccc(F)cc3)nnc2-c2cccnc2)cc1	x	n	x	n	n	n	x	x
O=C(O)C1C2CCC1C(O)C2 (configuration not stated)	n	n	n	n	17.1	n	n	n
COC(=O)[C@]12C[C@H](CC(=O)N3CCCC3)C(=O)N(Cc3ccco3)C1=C[C@H](C(C)(C)C)O[C@@H]2C	x	n	x	n	n	n	x	x
CCOC(=O)[C@H]1[C@H]2COc3ccccc3[C@@H]2N2C(=O)CN(Cc3ccc(C)cc3)C(=O)[C@@]12C	n	n	n	n	20.3	n	n	n
CCOC(=O)[C@@]12CN(C(=O)OC(C)(C)C)CC=C1N(Cc1ccc(OC)cc1)C(=O)[C@H]2CC(=O)NCCc1ccccc1OC	x	n	x	n	n	n	x	x
O=C1[C@H]2[C@@H](c3ccc(C(F)(F)F)cc3)N[C@]3(CCCN(Cc4ccc(C(F)(F)F)cc4)C3=O)[C@H]2C(=O)N1Cc1ccccc1	n	n	n	n	n	n	x	x
C=CCn1c(Cc2cccs2)nnc1SCC(=O)Nc1ccc(C)cc1	x	n	x	n	n	n	x	x
COc1ccc(-c2cn3c(C)c(C(=O)Nc4cccc(NC(C)=O)c4)sc3n2)cc1	n	n	n	n	14.1	n	n	n
CCOC(=O)Cn1cc(CN2CCS(=O)(=O)N(Cc3ccc(C)cc3)C(C(=O)OC)C2)nn1 (configuration not stated)	x	n	x	n	n	n	x	x
C#CCn1cc(/C=N/NC(=O)c2cc3ccccc3o2)c2ccccc21	n	n	n	n	18.3	n	14.4	n
Cc1ccc(C(=O)N(C)[C@H]2C[C@H]3c4[nH]c5c(-c6ccc7c(c6)OCO7)cccc5c4CCN3C[C@H]2[C@H](C)O)cc1	x	n	x	n	n	n	x	x
